Test results as given in ChEMBL document CHEMBL1287769, “Investigating the activity of 2-substituted alkyl-6-(2,5-dioxopyrrolidin-1-yl)hexanoates as skin penetration enhancers” (Bioorg Med Chem, 2010).

Columns and labels:
[1] = Potentiation of theophylline transdermal permeation in pig ear skin after 24 hrs by Franz diffusion cells method relative to untreated control; assay type: functional, Sus scrofa
How it was run: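 Thawed full-thickness porcine ear skin, epidermis up, in vertical Franz cell (0.635 cm2 donor area). Receptor: PBS pH 7.4, 37 °C, stirred; skin equilibrated 0.5 h. Donor: enhancer 20 mg in PG 0.5 mL plus theophylline 5 mg in water 0.5 mL, sonicated; controls without enhancer. Receptor sampled at 1, 2, 4, 8, 12, 24 h, theophylline by HPLC at 280 nm. Steady-state flux from linear region; ER = flux with/without enhancer; ≥3 determinations, ≥2 animals.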

[2] = Lipophilicity, log K of the compound in methanol-water mixture by HPLC; assay type: physicochemical
How it was run: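 Isocratic RP-HPLC on end-capped C18 column, methanol as organic modifier in mobile phase at various amounts, 25 °C, detection 204 nm. Dead time from KI in methanol. Capacity factor k = (tR − tD)/tD; log k used as lipophilicity index.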

SK-N-MC = assay: Antiproliferative activity against human SK-N-MC cells after 72 hrs by MTT assay; assay type: cell-based
How it was run: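 SK-N-MC cells (ATCC) grown in MEM with 10% FBS, pyruvate, non-essential amino acids, glutamine, antibiotics, fungizone at 37 °C, 5% CO2. Seeded 1.5 × 10^4 cells/well in medium with human diferric transferrin 1.25 µM ([Fe] = 2.5 µM), compounds 0–25 µM, 72 h. MTT added for 2 h, solubilized in SDS/isobutanol/HCl, read at 570 nm. IC50 = concentration reducing absorbance to 50% of untreated control; mean ± SD, n = 3.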

| log K [2] | IC50 (SK-N-MC) | Compound | fold change (FC) [1] |
| --- | --- | --- | --- |
| 0.0973 | > 6.25 µM | CCCCCCCCOC(=O)C(CCCCN1C(=O)CCC1=O)N1CCCCC1=O (stereo unspecified) | 1.88 |
| -0.2356 | > 6.25 µM | CCCCCCOC(=O)C(CCCCN1C(=O)CCC1=O)N1CCCCC1=O (stereo unspecified) | 2.33 |
| -0.0685 | > 6.25 µM | CCCCCCCOC(=O)C(CCCCN1C(=O)CCC1=O)N1CCCCC1=O (stereo unspecified) | 2.17 |
| -0.0736 | > 6.25 µM | CCCCCCOC(=O)C(CCCCN1C(=O)CCC1=O)N1CCOCC1 (stereo unspecified) | 2.11 |
|  |  | CCCCCCCC/C=C\CCCCCCCC(=O)O [OLEIC ACID] | 1.13 |
| 0.2613 | > 6.25 µM | CCCCCCCCOC(=O)C(CCCCN1C(=O)CCC1=O)N1CCOCC1 (stereo unspecified) | 1.8 |
| -0.7951 |  | CCOC(=O)C(CCCCN1C(=O)CCC1=O)N1CCOCC1 (stereo unspecified) |  |
| 0.5894 | > 6.25 µM | CCCCCCCCCCCOC(=O)C(CCCCN1C(=O)CCC1=O)N1CCCCC1=O (stereo unspecified) | 2.36 |
| 0.4285 | > 6.25 µM | CCCCCCCCCCOC(=O)C(CCCCN1C(=O)CCC1=O)N1CCCCC1=O (stereo unspecified) | 1.63 |
| 0.7588 | > 6.25 µM | CCCCCCCCCCCOC(=O)C(CCCCN1C(=O)CCC1=O)N1CCOCC1 (stereo unspecified) | 1.61 |
|  | 17.1 µM | CC(=O)N(O)CCCCCNC(=O)CCC(=O)N(O)CCCCCNC(=O)CCC(=O)N(O)CCCCCN [DEFEROXAMINE] |  |
| 0.7413 | > 6.25 µM | CCCCCCCCCCCCOC(=O)C(CCCCN1C(=O)CCC1=O)N1CCCCC1=O (stereo unspecified) | 1.75 |
| 0.2638 | > 6.25 µM | CCCCCCCCCOC(=O)C(CCCCN1C(=O)CCC1=O)N1CCCCC1=O (stereo unspecified) | 1.81 |
| 0.9221 | > 6.25 µM | CCCCCCCCCCCCOC(=O)C(CCCCN1C(=O)CCC1=O)N1CCOCC1 (stereo unspecified) | 1.92 |
| 0.5834 | > 6.25 µM | CCCCCCCCCCOC(=O)C(CCCCN1C(=O)CCC1=O)N1CCOCC1 (stereo unspecified) | 1.71 |
| -0.9565 |  | CCOC(=O)C(CCCCN1C(=O)CCC1=O)N1CCCCC1=O (stereo unspecified) |  |
| 0.4177 | > 6.25 µM | CCCCCCCCCOC(=O)C(CCCCN1C(=O)CCC1=O)N1CCOCC1 (stereo unspecified) | 1.49 |
| 0.0934 | > 6.25 µM | CCCCCCCOC(=O)C(CCCCN1C(=O)CCC1=O)N1CCOCC1 (stereo unspecified) | 1.26 |
